“Also recorded” adds a separate entry of the source.
Experiments:
[1] = tested on: 48 h-larvae mwh +/+ flr^3; assay: Wing spot test; type: in vivo, Drosophila melanogaster; details: for Total spots, statistical diagnosis / Small single spots (1-2 cells), statistical diagnosis: m = 2; for Total spots, statistical diagnosis / Large single spots (>cells), statistical diagnosis / Small single spots (1-2 cells), statistical diagnosis: vs negative control; for Large single spots (>cells), statistical diagnosis: m = 5
Outline: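 Crosses: mwh/mwh females × flr3/TM3,Bds males mated 2 h, eggs laid over 2 h. 48 h larvae were collected on 20% sucrose, washed in 24 ± 1 °C water, held 24 h in the dark on filter paper with PP-IX (0–69 mM in 5% sucrose), then fed CrO3 (0.025–2.5 mM) in instant medium, in triplicate. Non-Ser wings were scored at 40× for small (1–2 cells), large and twin spots. Frei–Würgler one-sided test, α=β=0.05, m multiplication factor.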

[2] = tested on: 48 h-larvae mwh+/+flr^3; assay: Wing spot test; type: in vivo, Drosophila melanogaster; details: CrO3 0.025–2.5 mM
[3] = tested on: 48 h-old mwh+/+flr^3 larvae; assay: Toxicity test; type: in vivo, Drosophila melanogaster; details: for % of non-viable larvae / No. of viable larvae ± SEM: 500 larvae
[4] = tested on: 48 h-old mwh +/+ flr^3 larvae; assay: Wing spot test, PP-IX pretreatment then 20 Gy gamma rays; type: in vivo, Drosophila melanogaster; details: for Large single spots (>cells) per wing / Large single spots (>cells), number of spots / Small single spots (1-2 cells) per wing / Small single spots (1-2 cells), number of spots / Total spots per wing / Total spots, number of spots / Twin spots per wing / Twin spots, number of spots: 80 wings; for Small single spots (1-2 cells), statistical diagnosis / Total spots, statistical diagnosis: m = 2
Outline: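 48 h-old mwh/flr3 larvae were pretreated 24 h in the dark on filter paper with PP-IX (0, 0.69, 6.9, 69 mM in 5% sucrose). Each group was then split: one half received 20 Gy from a Co-60 source (dose rate up to 1259.44 Gy/h), the other stayed unirradiated. Larvae were reared on hydrated instant medium to eclosion. Wing spots were scored by SMART and analysed by Frei–Würgler statistics, m multiplication factor.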

[5] = tested on: rats of the CF1 strain; details: cited from earlier work
[6] = tested on: Drosophila strain; details: chronic treatment, cited from earlier work
[7] = tested on: somatic cells of Drosophila; details: PP-IX 69 mM, 24 h after administration, with 0.5 mM N-nitroso-N-ethylurea (ENU); cited from earlier work
[8] = PP-IX 0.69 mM 24 h pretreatment alone, 120 wings
[9] = PP-IX 6.9 mM 24 h pretreatment alone, 120 wings
[10] = PP-IX 69 mM 24 h pretreatment alone, 160 wings
[11] = PP-IX 0.69 mM 24 h pretreatment + 20 Gy gamma rays
[12] = PP-IX 0.69 mM + 20 Gy gamma rays
[13] = PP-IX 6.9 mM 24 h pretreatment + 20 Gy gamma rays
[14] = PP-IX 6.9 mM + 20 Gy gamma rays
[15] = PP-IX 69 mM 24 h pretreatment + 20 Gy gamma rays
[16] = PP-IX 69 mM + 20 Gy gamma rays, m = 5

For `C=CC1=C(C)c2cc3[nH]c(cc4nc(cc5[nH]c(cc1n2)c(C)c5CCC(=O)O)C(CCC(=O)O)=C4C)c(C)c3C=C` [PP-IX, Protoporphyrin-IX], the “Large single spots (>cells) per wing” value [1, 8] was 0.05 spots per wing, the “Large single spots (>cells), number of spots” value (“Large single spots … of spots” for short) [1, 8] was 6 and the “Small single spots (1-2 cells) per wing” value [1, 8] was 0.33 spots per wing. For the same compound, the “Small single spots (1-2 cells), number of spots” value (“Small single spots … of spots” below) [1, 8] was 40, the “Total spots per wing” value [1, 8] was 0.41 spots per wing and the “Total spots, number of spots” value [1, 8] was 49. The “Twin spots per wing” value [1, 8] was 0.03 spots per wing, the “Twin spots, number of spots” value [1, 8] was 3 and the “Total spots, statistical diagnosis” value ([1]; PP-IX 0.69 mM alone) was “−”. The “Large single spots (>cells), statistical diagnosis” value ([1]; PP-IX 0.69 mM alone) was “−”, the “Large single spots (>cells) per wing” value [1, 9] was 0.05 spots per wing and the “Large single spots … of spots” value [1, 9] was 6. The “Small single spots (1-2 cells) per wing” value [1, 9] was 0.23 spots per wing, the “Small single spots … of spots” value [1, 9] was 28 and the “Total spots per wing” value [1, 9] was 0.28 spots per wing. The “Total spots, number of spots” value [1, 9] was 34, the “Twin spots per wing” value [1, 9] was 0 spots per wing and the “Twin spots, number of spots” value [1, 9] was “(0)”. For the same compound, the “Small single spots (1-2 cells), statistical diagnosis” value ([1]; PP-IX 6.9 mM alone) was “−”, the “Total spots, statistical diagnosis” value ([1]; PP-IX 6.9 mM alone) was “−” and the “Large single spots (>cells), statistical diagnosis” value ([1]; PP-IX 6.9 mM alone) was “−”. For the same compound, the “Large single spots (>cells) per wing” value [1, 10] was 0.14 spots per wing, the “Large single spots … of spots” value [1, 10] was 23 and the “Small single spots (1-2 cells) per wing” value [1, 10] was 0.51 spots per wing. The “Small single spots … of spots” value [1, 10] was 81, the “Total spots per wing” value [1, 10] was 0.66 spots per wing and the “Total spots, number of spots” value [1, 10] was 106. For the same compound, the “Twin spots per wing” value [1, 10] was 0.01 spots per wing, the “Twin spots, number of spots” value [1, 10] was 2 and the “Effect of PP-IX alone on basal mutation frequency” value ([1]; PP-IX 69 mM alone) was “doubled the basal mutation frequency”. For the same compound, the “Small single spots (1-2 cells), statistical diagnosis” value ([1]; PP-IX 69 mM alone) was “+”, the “Total spots, statistical diagnosis” value ([1]; PP-IX 69 mM alone) was “+” and the “Large single spots (>cells), statistical diagnosis” value ([1]; PP-IX 69 mM alone) was “−”. For the same compound, the “Mutagenicity of PP-IX alone” value ([1]; PP-IX 69 mM, damage comparable with 0.25 mM of CrO3) was “mutagenic”, the “Induction of genetic damage by PP-IX alone” value ([1]; PP-IX 0.69 and 6.9 mM) was “did not induce genetic damage” and the “Effect on genetic damage induced by CrO3” value ([2]; PP-IX 0.69 mM) was “significant decrease of damage in four of the five concentrations of CrO3 tested; also recorded: significantly reduced the genetic damage induced by all CrO3 concentrations tested”. For the same compound, the “Effect on genetic damage induced by CrO3” value ([2]; PP-IX 6.9 mM) was “significantly decreased the frequency of damage induced by 2 and 2.5 mM of the mutagen”, the “Effect on genetic damage induced by CrO3” value ([2]; PP-IX 69 mM) was “only reduced the damage induced by 2.5 mM” and the “% of non-viable larvae” value ([3]; PP-IX 0.69 mM) was 21%. The “No. of viable larvae ± SEM” value ([3]; PP-IX 0.69 mM) was 394 ± 1.7, the “% of non-viable larvae” value ([3]; PP-IX 6.9 mM) was 11% and the “No. of viable larvae ± SEM” value ([3]; PP-IX 6.9 mM) was 447 ± 0.6. For the same compound, the “Reduction of toxicity compared to control” value ([3]; PP-IX 6.9 mM, not significantly) was 5%, the “% of non-viable larvae” value ([3]; PP-IX 69 mM) was 26% and the “No. of viable larvae ± SEM” value ([3]; PP-IX 69 mM) was 368 ± 0.5. The “Toxicity compared to the control” value ([3]; PP-IX 0.69, 6.9, 69 mM (three concentrations tested)) was “nontoxic; also recorded: not toxic”, the “Large single spots (>cells) per wing” value [4, 11] was 1.16 spots per wing and the “Large single spots … of spots” value [4, 11] was 93. The “Small single spots (1-2 cells) per wing” value [4, 11] was 0.82 spots per wing, the “Small single spots … of spots” value [4, 11] was 66 and the “Total spots per wing” value [4, 11] was 2.07 spots per wing. For the same compound, the “Total spots, number of spots” value [4, 11] was 166, the “Twin spots per wing” value [4, 11] was 0.08 spots per wing and the “Twin spots, number of spots” value [4, 11] was 7. For the same compound, the “Small single spots (1-2 cells), statistical diagnosis” value [4, 12] was “−”, the “Total spots, statistical diagnosis” value [4, 12] was “−” and the “Twin spots, statistical diagnosis” value ([4]; PP-IX 0.69 mM + 20 Gy gamma rays, m = 5) was “−”. The “Large single spots (>cells) per wing” value [4, 13] was 1.84 spots per wing, the “Large single spots … of spots” value [4, 13] was 147 and the “Small single spots (1-2 cells) per wing” value [4, 13] was 0.69 spots per wing. The “Small single spots … of spots” value [4, 13] was 55, the “Total spots per wing” value [4, 13] was 2.67 spots per wing and the “Total spots, number of spots” value [4, 13] was 214. The “Twin spots per wing” value [4, 13] was 0.15 spots per wing, the “Twin spots, number of spots” value [4, 13] was 12 and the “Small single spots (1-2 cells), statistical diagnosis” value [4, 14] was “−”. For the same compound, the “Total spots, statistical diagnosis” value [4, 14] was “−”, the “Twin spots, statistical diagnosis” value ([4]; PP-IX 6.9 mM + 20 Gy gamma rays, m = 5) was “−” and the “Large single spots (>cells) per wing” value [4, 15] was 1.52 spots per wing. The “Large single spots … of spots” value [4, 15] was 122, the “Small single spots (1-2 cells) per wing” value [4, 15] was 1.16 spots per wing and the “Small single spots … of spots” value [4, 15] was 93. For the same compound, the “Total spots per wing” value [4, 15] was 2.76 spots per wing, the “Total spots, number of spots” value [4, 15] was 221 and the “Twin spots per wing” value [4, 15] was 0.07 spots per wing. For the same compound, the “Twin spots, number of spots” value [4, 15] was 6, the “Small single spots (1-2 cells), statistical diagnosis” value ([4]; PP-IX 69 mM + 20 Gy gamma rays) was “−” and the “Total spots, statistical diagnosis” value ([4]; PP-IX 69 mM + 20 Gy gamma rays) was “−”. The “Large single spots (>cells), statistical diagnosis” value [4, 16] was “−”, the “Twin spots, statistical diagnosis” value [4, 16] was “−” and the “Effect on damage induced by gamma rays” value ([4]; PP-IX all tested concentrations, 20 Gy) was “no effect; also recorded: Absence of an inhibitor effect”. For the same compound, the “Increase of catalase (CAT) activity” value ([5]; after 2 h of administration) was 30%, the Lipid peroxidation [5] was “induced lipid peroxidation” and the “Superoxide dismutase (SOD) enzyme” value [5] was “increased 24 h after administration”. For the same compound, the “Half life, Sod deficient strain” value ([6]; Sod deficient strain) was “half life was reduced”, the “Lifespan, wild strain” value ([6]; wild Drosophila strain) was “prolong the lifespan” and the “Mutagenicity in combination with ENU” value [7] was “mutagenic”.

From PMC5598375 (Toxicology Reports, 2014)
